Sampled rows, rich in hits. Any-hit rate of the full collection: about 2.7%.
ARFGAP1 inh: inhibits rat ARF GTPase activating protein 1; Q62848; Arfgap1-stimulated ARF1 GTP hydrolysis, GDP FP detection; inhibition, % at 16.5 µM; 360,000 tested, 0.26% active; AID 651572;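 active means inhibition above a per-plate limit, mean inhibition of low control wells plus 3 SD, cut at about 25% in these data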;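 further: 0% = DMSO wells with enzyme and 100% = wells lacking Arfgap1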
Target sequence (Q62848 1-136 limits assumed): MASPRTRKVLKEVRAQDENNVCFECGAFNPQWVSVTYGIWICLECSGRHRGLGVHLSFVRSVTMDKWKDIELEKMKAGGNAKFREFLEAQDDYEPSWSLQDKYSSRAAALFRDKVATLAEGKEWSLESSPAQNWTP
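Material: truncated rat Arfgap1 GAP domain; Incubation: compound-enzyme preincubation 20 min, reaction 120 min, detection 60 min, 25 °C; Read-out: percent inhibition of Arfgap1-stimulated GTP hydrolysis; Technique: FP, GDP Alexa 633 tracer displaced from anti-GDP antibody, 620/688 nm; Controls: No-Arfgap1 wells (100%) versus DMSO full-reaction wells (0%); Replication: single well per compound.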
PAFAH2 inh: PAFAH2 (human) inhibition; Q99487; recombinant PAFAH2, FP-rhodamine activity probe, fluorescence polarization; inhibition, % at 3.39 µM; 340,000 tested, 0.99% active; AID 492956;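 active means inhibition above the mean over all tested compounds plus 3 SD, cut at about 30% in these data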;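 further: inhibitors block probe labeling of enzyme so polarization drops; 0% = enzyme with DMSO and 100% = wells lacking PAFAH2 protein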
PAFAH1B2 FP inh: inhibitors of human PAFAH1B2. P68402. recombinant PAFAH1B2, FP-rhodamine activity probe, fluorescence polarization. inhibition, % at 3.39 µM. 340,000 tested, 1.2% active. AID 492953;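 active means inhibition above the mean of all tested compounds plus 3 SD, cut at about 24% in these data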;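 further: 0% = enzyme with DMSO and 100% = wells lacking PAFAH1B2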
Target sequence (P68402 whole entry, looked up): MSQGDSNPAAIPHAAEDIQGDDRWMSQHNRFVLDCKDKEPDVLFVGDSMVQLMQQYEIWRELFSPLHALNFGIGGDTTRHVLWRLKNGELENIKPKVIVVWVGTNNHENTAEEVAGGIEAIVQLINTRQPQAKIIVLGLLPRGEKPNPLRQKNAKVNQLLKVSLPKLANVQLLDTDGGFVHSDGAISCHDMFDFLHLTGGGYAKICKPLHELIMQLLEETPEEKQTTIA
ASAP1 GAP inh: blocks human ASAP1-stimulated Arf1 GTP hydrolysis | Q9ULH1 | GDP FP detection | inhibition, % at 16.5 µM | 360,000 tested, 0.19% active; in the data active means inhibition above about 25%;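 further: 0% = vehicle with enzyme and substrate and 100% = no enzyme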
PAFAH1B3 inh: PAFAH1B3 (human) inhibition. recombinant PAFAH1B3, FP-rhodamine probe, fluorescence polarization. inhibition, % at 3.39 µM. 340,000 tested, 0.28% active. AID 492972;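 active means inhibition above the screen-wide average of all tested compounds plus 3 SD, cut at about 25% in these data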;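 further: 0% = enzyme with DMSO only and 100% = wells lacking PAFAH1B3 protein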
Target sequence (Q15102 whole entry, looked up): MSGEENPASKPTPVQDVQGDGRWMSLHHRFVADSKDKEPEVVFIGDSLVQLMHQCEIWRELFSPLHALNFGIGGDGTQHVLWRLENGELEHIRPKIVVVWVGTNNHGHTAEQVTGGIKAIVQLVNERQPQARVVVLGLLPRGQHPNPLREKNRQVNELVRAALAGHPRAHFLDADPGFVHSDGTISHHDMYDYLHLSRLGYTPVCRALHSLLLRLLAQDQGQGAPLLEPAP
pPAFAH inh: pPAFAH (human) enzyme inhibition; AID 463082; inhibition, % at 3.39 µM; recombinant pPAFAH, FP-rhodamine probe fluorescence polarization; 330,000 tested, 1.5% active;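 active means inhibition above the mean inhibition across the screen plus 3 SD, cut at about 25% in these data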;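 further: inhibitors block binding of the rhodamine activity-based probe so polarization drops; 0% = enzyme with DMSO and 100% = wells lacking pPAFAH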
PAFAH2 confirm: confirmation of human PAFAH2 inhibitors | shares compounds with PAFAH2 inh | 2,300 tested, 65% active | inhibition, % at 3.39 µM | recombinant PAFAH2, FP-rhodamine activity probe, fluorescence polarization;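 active means mean inhibition over three repeats above a set limit taken from the earlier primary screen, cut at about 30% in these data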;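 further: inhibitor blocks binding of rhodamine activity probe so polarization falls; 0% = enzyme with DMSO and 100% = wells lacking PAFAH2 protein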
* = called active by the depositor; x = no result given.

SMILES	ARFGAP1 inh	PAFAH2 inh	PAFAH1B2 FP inh	ASAP1 GAP inh	PAFAH1B3 inh	pPAFAH inh	PAFAH2 confirm
O=C(COC(=O)CC1CCCC1)Nc1ccc(Cl)cc1	-1	80*	1	15	-2	x	74*
Nc1[nH]c(=O)ncc1-c1ccc([N+](=O)[O-])cc1	6	x	x	-3	x	x	x
COc1ccc(C(C)=O)cc1Cn1cnc2c(cnn2C)c1=O	2	-1	0	7	5	1	x
O=C(COC(=O)c1cccc(-n2cnnn2)c1)Nc1c(Cl)cccc1C(F)(F)F	12	42*	3	0	-2	-5	22
O=C(COC(=O)c1n[nH]c2ccccc12)Nc1ccccc1F	5	44*	4	-1	-5	-11	43*
Cc1nn(-c2ccccc2)c(N2CCCC2)c1/C=N/Nc1ccc(S(N)(=O)=O)cc1[N+](=O)[O-]	-8	5	21	-4	14	3	x
COC(=O)CCC[C@H](C)[C@@H](NS(=O)(=O)c1ccc(C)cc1)C(C)(C)C	-1	x	x	2	x	x	x
CC(NC(=O)COC(=O)C1CC1C)c1ccccc1 (stereo not drawn)	2	33*	-3	-14	11	4	30*
O=C(Nc1ccc(S(=O)(=O)Nc2ncccn2)cc1)c1ccccc1NS(=O)(=O)c1ccc(Cl)cc1	19	50*	3	0	3	5	50*
Cc1ccsc1C(=O)OCC(=O)N(C)C1CCCCC1	-4	36*	13	-2	3	3	17
COc1ccc(C(=O)OCC(=O)NC2CCCC2)c(OC)c1OC	9	89*	1	-7	4	12	81*
C[C@H](O)[C@@H]1C(=O)N2CCc3c([nH]c4c(-c5ccccc5)cccc34)[C@@H]2C[C@@H]1N(C)C(=O)/C=C/c1ccccc1	-8	x	x	-3	x	x	x
COc1ccccc1/C=N/OC(=O)c1ccc(C)cc1	14	87*	1	17	-2	11	75*
O=c1oc(-c2cccc(Cl)c2)nc2c1cnn2-c1ccccc1	1	70*	-3	-5	6	20	52*
Nc1nc(-c2c[nH]c3ccccc23)cs1	5	-1	8	2	4	1	x
O=C(COC(=O)c1ccc(F)cc1F)Nc1ccc(Cl)cn1	14	39*	3	-3	6	14	31*
CC(NC(=O)COC(=O)c1ccccc1SCC(=O)N1CCCC1)c1ccccc1 (stereo not drawn)	-8	51*	2	-1	1	6	42*
Cc1cc(NC(=O)CSCC(=O)N(C)Cc2ccc(Cl)c(Cl)c2)no1	8	-5	0	0	1	-1	x
CC1(NC(=O)NCCCCCCNC(=O)NC2(C)CCS(=O)(=O)C2)CCS(=O)(=O)C1 (stereo not drawn)	-2	44*	-2	-18	6	2	37*
COC(=O)c1c(NC(=O)c2cccc(S(=O)(=O)N3CCN(C)CC3)c2)sc(C)c1C	7	30*	1	8	-2	5	16
CSc1ccc(/C=C/C(=O)c2c(O)cc(C)oc2=O)cc1	1	7	8	-6	5	19	x
C/C(CC(=O)Nc1ccc(N(C)C)cc1)=N\NC(=O)Cc1csc(N)n1	1	49*	3	6	3	9	7
CC(C)=CC(=O)OCC(=O)Nc1cc([N+](=O)[O-])ccc1F	3	62*	-8	10	0	-8	68*
COc1ccc([C@@H]2CC=C(C(=O)O)[C@H](c3ccc(C)cc3)N2S(=O)(=O)c2ccc(C)cc2)cc1OC	-14	-1	12	-17	6	7	x
COc1cc2c(c(OC)c1OC)C1(CCCCC1)CC2NCC=C(C)C (stereo not drawn)	14	x	x	-4	x	x	x
SMILES	ARFGAP1 inh	PAFAH2 inh	PAFAH1B2 FP inh	ASAP1 GAP inh	PAFAH1B3 inh	pPAFAH inh	PAFAH2 confirm
OC1OC2COC(c3ccccc3)OC2C(O)C1O (stereo not drawn)	6	x	x	13	x	x	x
Cc1ccc(C2OC34CCCCCC3C(C#N)(C(=N)O4)C2(C#N)C#N)cc1 (stereo not drawn)	7	3	-1	-1	0	1	x
Cc1cccn2c(=O)c3cc(S(=O)(=O)c4ccccc4)c(=N)n(Cc4cccnc4)c3nc12	-5	38*	5	10	10	3	33*
CCC1CCC2(CC1)NC(=O)N(CC(=O)NCc1ccccc1Cl)C2=O (stereo not drawn)	16	-2	1	-1	-1	-1	x
O=C(Nc1ccc(S(=O)(=O)N2CCCCCC2)cc1)c1[nH]ncc1[N+](=O)[O-]	5	4	7	-2	4	16	x
O=C(COC(=O)c1cc(Br)ccc1Cl)NC1CCCC1	3	34*	0	4	-1	16	30*
CCCCc1nnn2c1C1c3cc(Br)ccc3CCN1C(=O)C2 (stereo not drawn)	8	x	x	6	x	x	x
CC1(C)CC(=O)C=C(c2ccccc2-c2ccc3c(c2)OCO3)C1=O	8	x	x	-12	x	x	x
COc1ccc(-c2ccc3c(n2)CCCN3Cc2ccccc2C(F)(F)F)cc1	-6	x	x	-9	x	x	x
CC1CCCCN1S(=O)(=O)c1ccc(C(=O)Nc2ccccc2-c2nc3ccccc3[nH]2)cc1 (stereo not drawn)	1	37*	4	6	-36	-15	4
CN(C(=O)COC(=O)c1ccc2c(c1)OCCO2)C1CCCCC1	-2	69*	2	7	1	x	61*
CCCc1nn2c(=O)cc(O)nc2s1	-2	5	-2	9	0	-5	x
Cc1cc(N2CCNC[C@@H]2C)ccc1N1CCS(=O)(=O)CC1	-15	x	x	-15	x	x	x
Cc1ccc(NC(=O)COC(=O)C2CC2)c(Br)c1	2	55*	4	13	10	20	39*
S=c1[nH]nc(-c2ccco2)n1-c1ccccc1Cl	5	4	1	4	5	1	x
COc1ccc2ccccc2c1/C=N/Nc1ccc(Cl)c(C(=O)O)c1	-3	11	2	-4	11	10	x
Cc1cc(Nc2ccccc2)nn1C(=O)c1ccccc1	15	6	6	1	17	13	x
Cc1ccc2[nH]c3c(N4CCN(Cc5ccc6c(c5)OCO6)CC4)ncnc3c2c1	3	x	x	1	x	x	x
Nc1[nH]c(C(=O)c2ccccc2)c(-c2ccc(F)cc2)c1C(=O)c1c[nH]c2ccccc12	6	x	x	2	x	x	x
COc1ccc(C(=O)ON=C2CCN(C)CC2)cc1	14	75*	5	9	1	3	63*
CCN(CC)S(=O)(=O)c1ccc(C)c(NC(=O)COC(=O)c2ccc(C)c(S(=O)(=O)N3CCOCC3)c2)c1	4	81*	1	-3	4	14	61*
CCCn1c(SCC(N)=O)nc2c(c1=O)C1(CCCC1)Cc1ccccc1-2	12	-8	24	12	4	8	x

High-throughput results: PubChem BioAssay, The Scripps Research Institute Molecular Screening Center
